Test results reported in ChEMBL document CHEMBL3351736, “A promising camptothecin derivative: Semisynthesis, antitumor activity and intestinal permeability” (Eur J Med Chem, 2014).
The source made the active and inactive calls. The calls are words filed in the database; no cut-off is given here.

Legend:
HeLa [1] = assay: Cytotoxicity against human HeLa cells after 24 hrs by MTT assay; assay type: functional, cell-based
Method in brief: (§1)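 Cells seeded at 25000 per well and held 24 h at 37 °C in 5% CO2. Medium was then renewed and compounds added at increasing concentrations (DMSO 0.1%, or water for topotecan) for 24 h. MTT solution (5 mg/mL) was added for 3 h at 37 °C, then absorbance read at 570 nm, corrected at 630 nm. IC50 in µM.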

A-375 [2] = assay: Cytotoxicity against human A375 cells after 24 hrs by MTT assay; assay type: functional, cell-based; conditions: A-375, 24 h; method in brief: as §1
Caco-2 [3] = assay: Induction of apoptosis in human Caco2 cells assessed as vital cells at 0.05 uM after 48 hrs by Annexin V/propidium iodide staining-based flow cytometric analysis (reference value: 96.67 +/- 1.02%); assay type: functional
Caco-2 [4] = assay: Induction of apoptosis in human Caco2 cells assessed as early apoptotic cells at 0.05 uM after 24 hrs by Annexin V/propidium iodide staining-based flow cytometric analysis (reference value: 0.72 +/- 0.03%); assay type: functional
Caco-2 [5] = assay: Induction of apoptosis in human Caco2 cells assessed as late apoptotic cells at 0.05 uM after 24 hrs by Annexin V/propidium iodide staining-based flow cytometric analysis (reference value: 2.20 +/- 0.77%); assay type: functional
Caco-2 [6] = assay: Induction of apoptosis in human Caco2 cells assessed as necrotic cells at 0.05 uM after 24 hrs by Annexin V/propidium iodide staining-based flow cytometric analysis (reference value: 0.41 +/- 0.02%); assay type: functional
Caco-2 [7] = assay: Induction of apoptosis in human Caco2 cells assessed as necrotic cells at 0.5 uM after 24 hrs by Annexin V/propidium iodide staining-based flow cytometric analysis (reference value: 0.41 +/- 0.02%); assay type: functional
A-375 [8] = assay: Induction of apoptosis in human A375 cells assessed as inhibition of DNA synthesis at 0.8 to 1.6 uM after 24 hrs by BrdU staining-based ELISA; assay type: functional, cell-based
Method in brief: (§2)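 BrdU colorimetric cell proliferation ELISA. Cells seeded at 25,000 per well, compounds added 24 h after seeding and incubated 24 h. Cells fixed and the immunoassay run per kit. Absorbance read at 370-492 nm over 3 intervals of 5 min; absorbance difference proportional to BrdU incorporation. Mean of three separate experiments in triplicate, compared with untreated control.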

HeLa [9] = assay: Induction of apoptosis in human HeLa cells assessed as inhibition of DNA synthesis at 0.8 to 1.6 uM after 24 hrs by BrdU staining-based ELISA; assay type: functional, cell-based; method in brief: as §2
MDA-MB-231 [10] = assay: Induction of apoptosis in human MDA-MB-231 cells assessed as inhibition of DNA synthesis at 0.8 to 1.6 uM after 24 hrs by BrdU staining-based ELISA; assay type: functional, cell-based; method in brief: as §2
MDA-MB-231 [11] = assay: Induction of apoptosis in human MDA-MB-231 cells assessed as inhibition of DNA synthesis after 24 hrs by BrdU staining-based ELISA; assay type: functional, cell-based
Method in brief: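 Cells seeded at 25,000/well; compounds added 24 h after seeding at a range of concentrations and incubated 24 h. Cells fixed, then colorimetric BrdU-incorporation ELISA. Absorbance read at 370-492 nm over 3 intervals of 5 min. Mean of three separate experiments with triplicate samples.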

[12] = Permeability from apical to basolateral side in human Caco2 cells at 10 to 50 uM after 15 to 90 mins by HPLC analysis; assay type: ADME, cell-based; conditions: caco-2, 50 µM
Method in brief: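 Caco-2 cells seeded at 400,000 per polycarbonate transwell insert (0.4 μm pore) and grown in DMEM for 19-22 days to confluence at 37°C, 5% CO2. TEER checked before and after each run. Compound in donor chamber, buffer in receiver. Run at 37°C with 50 rpm orbital shaking. Receiver sampled at 15, 30, 60 and 90 min with buffer replacement; donor sampled at start and end. HPLC quantitation; three independent experiments.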

[13] = Effective permeability in Wistar rat small intestine at 50 uM measured after 5 mins in every 5 min interval up to 30 mins; assay type: ADME, tissue-based; conditions: not told, read-out: Peff
Method in brief: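 In situ intestinal perfusion in male Wistar rats fasted 2 h with water allowed. Anaesthesia with diazepam (1.67 mg/kg), ketamine (50 mg/kg) and atropine (1 mg/kg); animals kept at 37 °C. Perfusate sampled every 5 min from 5 to 30 min; absorption rate constant and Peff derived.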

permeability [12]: permeable
Papp at 5 min, 50 µM [13]: 55.8 ×10⁻⁶ cm/s
SMILES: CC[C@@]1(O)C(=O)OCc2c1cc1n(c2=O)Cc2cc3c(CN(C)C)c(O)ccc3nc2-1.Cl [TOPOTECAN HYDROCHLORIDE]
IC50 (HeLa [1]): 380 nM
IC50 (A-375 [2]): 162 nM
Activity (Caco-2 [3]): 45.2%
Activity (Caco-2 [4]): 5.42%
Activity (Caco-2 [5]): 19.54%
Activity (Caco-2 [6]): 3.64%
Activity (Caco-2 [7]): 8.54%
Activity (A-375 [8]): Active
Activity (HeLa [9]): Active
Activity (MDA-MB-231 [10]): Active
inhibition (MDA-MB-231 [11]): Dose-dependent effect
